Here are results for 7 substances from publication PMC7124310 (Peptides, 2003).

No end group written: not given here.

The subject of one series is E. coli O18:K1:H7 Bort. As to the kind of experiment: MIC, microdilution susceptibility test. The class given is cell-based, Escherichia coli. To be noted: strain used in peritonitis model; Mueller–Hinton broth. In a few lines:
(§1)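 Strains were stored at −80 °C and subcultured in LB broth before use. MIC was determined by broth microdilution following NCCLS guidelines in Mueller–Hinton broth with logarithmic-phase bacteria. Values are the mean of at least four independent experiments.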

The test system of another series is P. aeruginosa ATCC 27853. Put plainly: MIC, microdilution susceptibility test. The class given is cell-based, Pseudomonas aeruginosa. The following applies: strain used in peritonitis model; Mueller–Hinton broth. In outline:
as §1
(In general: Broth dilution looks for growth in wells or tubes with falling amounts of substance.)

In a further series the test system is S. aureus MRSA. Put plainly: MIC, microdilution susceptibility test. The class given is cell-based, Staphylococcus aureus. To be noted: strain used in peritonitis model; Mueller–Hinton broth. In a few lines: as §1
Series [1] deals with Gram-negative and -positive clinical isolates. As to the kind of experiment: MIC, microdilution susceptibility test, whole panel of clinical isolates. In kind it is cell-based. To be noted: 53 bacterial isolates incl. antibiotic-resistant strains. In outline:
as §1

A further series concerns Gram-positive strains. As to the kind of experiment: MIC, microdilution susceptibility test, Gram-positive isolates. The following applies: Gram-positive strains (Fig. 1 and Table 2). The class given is cell-based. In a few lines: as §1
Another series relates to Vero76 cells. Put plainly: Peptide cytotoxicity, neutral red uptake assay. In kind it is cell-based. The following applies: for Cell survival: 30 min at 37°C, neutral red uptake after 48 h, uninfected cells. In outline: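 Confluent uninfected Vero76 monolayers (MEM, 10% FCS, penicillin/streptomycin) were exposed to test peptide (0.5–50 μM range, in MEM) for 30 min at 37 °C, 5% CO2. Cells were washed and kept 48 h in growth medium, then given 50 μg/ml neutral red for 3 h. They were fixed in formaldehyde/CaCl2, the dye was extracted with acidified ethanol, and A550 was read. Triplicates, two experiments.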

Series [2] deals with human herpes simplex virus type 1 (HSV-1). Put plainly: Virus yield inhibition assay. In kind it is cell-based, HSV-1 in Vero76 cells. To be noted: mean of two independent experiments in triplicate. In outline: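 Confluent Vero76 monolayers were infected with 10^4 […] HSV-1 together with test peptide in MEM for 30 min at 37 °C, washed with PBS, and incubated 24 h. They were freeze-thawed three times. Ten-fold supernatant dilutions were adsorbed 1 h onto fresh monolayers under a 0.8% carboxymethylcellulose/2% FCS overlay for 3 days. Plaques were stained with crystal violet and counted as % inhibition versus untreated controls. Triplicates, repeated.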

The next series concerns mammalian cells. The following applies: cited from earlier work.
Another series deals with Gram-negative species. Put plainly: MIC, microdilution susceptibility test, Gram-negative isolates. The class given is cell-based. The following applies: Gram-negative species (Fig. 2 and Table 2). In a few lines: as §1
A short description of a further series: In vivo toxicity, i.v. On the set-up: species or system male Balb/c mice. The following applies: single dose, Litchfield and Wilcoxon. In outline: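 Male Balb/c mice (about 20 g, 4 weeks old) received a single i.v. injection of increasing doses of test peptide in sterile PBS, with vehicle-only controls. Behaviour and survival were monitored for 7 days. LD50 was calculated by the Litchfield–Wilcoxon method.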

For series [3] the following is noted: 12 mg/kg peptide i.v.; cited from earlier work.
For series [4], the system named is A. baumannii and P. aeruginosa. As to the kind of experiment: MIC, microdilution susceptibility test. The class given is cell-based, Acinetobacter baumanni, Pseudomonas aeruginosa. To be noted: clinical isolates (Fig. 2). In a few lines:
as §1

Broadly, the MIC is the smallest concentration in the dilution series that meets the test's criterion for growth inhibition. Turning to “GGLRSLGRKILRAWKKYGPIIVPIIRI-NH2 [BMAP-28]”, the MIC against E. coli O18:K1:H7 Bort, against P. aeruginosa ATCC 27853 and with S. aureus MRSA was 2 µM each time. Also, the “MIC values in most cases” value in [1] was 1 to 8 µM. The substance also had an MIC values with Gram-positive strains of 1 to 8 µM. The Cell survival was 100% in the series with Vero76 cells (0.5 μM peptide), 83% in the series with Vero76 cells (5 μM peptide) and 5% in the series on Vero76 cells (50 μM peptide). In addition, the “cells taking up the neutral red dye (cytotoxicity)” value in the series with Vero76 cells (5 μM peptide) is 17%. The Virus yield inhibition in series [2] (0.5 μM peptide) amounted to 10%; in series [2] (5 μM peptide), 72%. Besides, the “concentration range toxic to mammalian cells” value in the series with mammalian cells was “above 10 μM”.
A word on the LD50: it is the dose at which mortality reaches 50%. The low end stands for greater toxicity, the high end for lower toxicity. In the case of “GRFKRFRKKFKKLFKKLSPVIPLLHL-NH2 [BMAP-27]”, the MIC is 0.5 µM in the series with E. coli O18:K1:H7 Bort, 1 µM against P. aeruginosa ATCC 27853 and 4 µM with S. aureus MRSA. In addition, in series [1], the “MIC values in most cases” value fell in the range of 1 to 8 µM. Besides, the MIC values against Gram-negative species was in the range of 1 to 2 µM. In addition, in the series on Vero76 cells (lowest peptide concentration tested (range 0.5–50 μM)), the “cytotoxicity to Vero cells” value is given as “cytotoxic even at the lowest peptide concentration tested”. In “In vivo toxicity, i.v.”, this substance gave an LD50 of 10 mg/kg. Also, the “concentration range toxic to mammalian cells” value in the series on mammalian cells is reported as “above 10 μM”.
With GGLRSLGRKILRAWKKYG-NH2 [BMAP-28(1–18)], the values for the MIC against E. coli O18:K1:H7 Bort, against P. aeruginosa ATCC 27853 and in the series on S. aureus MRSA were 2 µM, 2 µM and 4 to 8 µM, respectively. Besides, the “toxicity to Vero cells” value in the series on Vero76 cells (5 μM peptide) is given as “not toxic”. Besides, in the series on mammalian cells, the “cytotoxic and haemolytic activities” value was “virtually devoid”.
Turning to ILRAWKKYGPIIVPIIRI-NH2 [BMAP-28(10–27)], the MIC against E. coli O18:K1:H7 Bort amounted to 2 µM; against P. aeruginosa ATCC 27853, 8 µM; in the series on S. aureus MRSA it was 8 µM.
Take GRFKRFRKKFKKLFKKLS-NH2 [BMAP-27(1–18)]: the MIC was 8 µM against E. coli O18:K1:H7 Bort, 2 µM against P. aeruginosa ATCC 27853 and 4 to 8 µM in the series with S. aureus MRSA. Moreover, in the series on mammalian cells, the “cytotoxic and haemolytic activities” value was “virtually devoid”.
On to “indolicidin: a bovine cathelicidin peptide (ILPWKWPWWPWRR; ends and bridges not checked; UniProt P33046 131-143, looked up)”, for which the “toxicity to mice when injected i.v.” value in series [3] is recorded as “all treated animals died”.
On to “GGLRSLGRKILRAWKKYGPQATPATRQ-NH2 [mBMAP-28]”, for which the MIC with E. coli O18:K1:H7 Bort is 2 µM; in the series on P. aeruginosa ATCC 27853, 2 µM; against S. aureus MRSA it was above 32 µM. The same substance came in with an MIC values against Gram-positive strains above 32 µM. This substance also came in with an MICs in series [4] of 0.25 to 1 µM.
